As usually defined, the Kd is the constant that tells how readily two partners part at equilibrium. Lower therefore signals a tighter complex.

Consider 2 compounds from PMC6911266 (Nature, 2019).

Substitutions are numbered along the chain they refer to. Like-named read-outs stand apart in the source and are kept apart here.

Test [1] deals with T1, PfCRT 7G8+C350R (Plasmodium falciparum, UniProt W7FI62, C350R).
T1 sequence (W7FI62 1-424 C350R): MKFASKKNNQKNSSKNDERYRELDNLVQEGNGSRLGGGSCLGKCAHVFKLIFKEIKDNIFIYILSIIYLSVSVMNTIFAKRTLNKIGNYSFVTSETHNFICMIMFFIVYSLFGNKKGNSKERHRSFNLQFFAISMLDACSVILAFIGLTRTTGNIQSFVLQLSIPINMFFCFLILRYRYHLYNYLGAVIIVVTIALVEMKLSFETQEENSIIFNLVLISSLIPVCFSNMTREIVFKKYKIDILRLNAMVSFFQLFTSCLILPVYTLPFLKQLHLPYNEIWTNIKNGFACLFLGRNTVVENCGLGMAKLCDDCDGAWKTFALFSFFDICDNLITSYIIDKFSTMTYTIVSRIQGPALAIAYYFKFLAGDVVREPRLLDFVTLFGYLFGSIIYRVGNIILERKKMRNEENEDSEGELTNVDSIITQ
The test can be described thus: Equilibrium dialysis binding, PfCRT variant in nanodiscs. The following applies: for Bmax, binding at pH 5.5 / Bmax, binding at pH 7.5: equilibrium dialysis.

The target in a further test is T2, PfCRT WT (3D7) (Plasmodium falciparum, UniProt Q9N623).
T2 sequence (Q9N623 1-424): T1 sequence (W7FI62 1-424 C350R) with S72C, T76K, S220A, D326N, R350C, L356I
Briefly: Equilibrium dialysis binding, PfCRT variant in nanodiscs. The following applies: for Bmax, binding at pH 5.5 / Bmax, binding at pH 7.5: equilibrium dialysis. In a few lines:
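Saturation binding of [3H]-CQ (1 Ci/mmol) or [3H]-PPQ (2.5 Ci/mmol) by equilibrium dialysis (12,000–14,000 MWCO) with 4.2 pmol PfCRT in POPG/MSP1D1 nanodiscs (BacMam, HEK293S GnTi- cells). Kd came from global non-linear regression, N=3.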
(In equilibrium dialysis only unbound substance equilibrates across the membrane.)

For test [2], the system named is P. falciparum Dd2^Dd2 parasite line. The test can be described thus: [3H]-drug accumulation assay in cultured parasites. The following applies: 60 min, trophozoites. It counts as cell-based, Plasmodium falciparum. In a few lines:
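Sorbitol-synchronized early trophozoites (24–26 h) were magnet-purified and resuspended in bicarbonate-free RPMI 1640 (25 mM HEPES, 10 mM glucose, 0.2 mM hypoxanthine, pH 7.4), counted by hemocytometer. They were mixed with an equal volume of radiolabelled drug (10 nM [3H]-CQ before mixing) for 1 h at 37°C, spun through dibutyl phthalate, then scintillation counted. CAR was internal/external drug, corrected for uninfected erythrocytes, per 10^6 cells at 75 fl; 4–6 assays in duplicate.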

Test [3] concerns the target T3, PfCRT 7G8+F145I (Plasmodium falciparum, UniProt W7FI62, F145I).
T3 sequence (W7FI62 1-424 F145I): T1 sequence (W7FI62 1-424 C350R) with F145I, R350C
The test can be described thus: Transport. The settings on record: for 1-min uptake, transport in proteoliposomes: 100 nM [3H]-drug, inwardly-directed pH gradient; for Vmax, transport in proteoliposomes: initial rates over 3 s, Michaelis-Menten fit; for transport activity (in words): proteoliposomes. The format is biochemical.

The target of test [4] is T1, PfCRT 7G8+C350R. Briefly: Transport. It counts as biochemical. The following applies: for 1-min uptake, transport in proteoliposomes: 100 nM [3H]-drug, inwardly-directed pH gradient; for Vmax, transport in proteoliposomes: initial rates over 3 s, Michaelis-Menten fit; for transport activity (in words): proteoliposomes.
The nature of test [5]: Uptake in control liposomes. It counts as biochemical. The settings on record: 100 nM [3H]-drug, liposomes without PfCRT. In a few lines:
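Control liposomes lack PfCRT and are loaded with 100 mM KPi, pH 7.5, and 2 mM β-mercaptoethanol. They are diluted into 100 mM Tris/Mes, pH 5.5, with 100 nM [3H]-CQ (5.45 Ci/mmol) or [3H]-PPQ (15 Ci/mmol) for 1 min. Non-specific filter binding, measured as mock uptake without liposomes, is subtracted. Data come from 2 independent experiments, each with 4 technical replicates.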

The next test addresses T4, PfCRT 7G8 (Plasmodium falciparum, UniProt W7FI62).
T4 sequence (W7FI62 1-424): T1 sequence (W7FI62 1-424 C350R) with R350C
The format is biochemical. The following applies: for transport activity (in words): proteoliposomes.

The target of test [6] is T3, PfCRT 7G8+F145I. The test can be described thus: Equilibrium dialysis binding, PfCRT variant in nanodiscs. The following applies: for Bmax, binding at pH 5.5 / Bmax, binding at pH 7.5: equilibrium dialysis.
[7] abbreviates: binding at pH 5.5, equilibrium dialysis, pH 5.5.
Setting [8] is: binding at pH 7.5, equilibrium dialysis, pH 7.5.

As for `CCN(CC)CCCC(C)Nc1ccnc2cc(Cl)ccc12` (centres unmarked) [CQ, chloroquine], the Kd at PfCRT 7G8+C350R [1] (setting [7]) turned out to be 130 ± 30 nM; on PfCRT 7G8+C350R [1] (setting [8]), 300 ± 60 nM; at PfCRT WT (3D7), 280 ± 40 nM; at PfCRT 7G8+F145I [6] (setting [7]), 240 ± 60 nM; at PfCRT 7G8+F145I [6] (setting [8]), 290 ± 50 nM. The “Bmax, binding at pH 5.5” value on PfCRT 7G8+C350R [1] (pH 5.5) turned out to be 0.37 ± 0.02 mol CQ/mol PfCRT; at PfCRT WT (3D7), 0.40 ± 0.02 mol CQ/mol PfCRT; on PfCRT 7G8+F145I [6] (pH 5.5), 0.39 ± 0.03 mol CQ/mol PfCRT. Besides, the entries for the “Bmax, binding at pH 7.5” value at PfCRT 7G8+C350R [1] (pH 7.5), at PfCRT WT (3D7) and at PfCRT 7G8+F145I [6] (pH 7.5) were 0.42 ± 0.03 mol CQ/mol PfCRT, 0.42 ± 0.02 mol CQ/mol PfCRT and 0.43 ± 0.02 mol CQ/mol PfCRT, respectively. Moreover, the “[3H]-CQ CAR (cellular accumulation ratio)” value in test [2] (5 nM [3H]-CQ) came to 26.3 ± 2.9. The “1-min uptake, transport in proteoliposomes” value was determined as 0.24 ± 0.05 nmol/mg at PfCRT 7G8+F145I [3]; 0.80 ± 0.21 nmol/mg at PfCRT 7G8+C350R [4]; 3.14 ± 0.50 nmol/mg on PfCRT 7G8 (100 nM [3H]-drug, 1 min, inwardly-directed pH gradient). The “Vmax, transport in proteoliposomes” value at PfCRT 7G8+F145I [3] was 63.01 ± 3.57 nmol/mg/min; on PfCRT 7G8+C350R [4], 17.97 ± 0.87 nmol/mg/min; on PfCRT 7G8 (initial rates over 3 s, Michaelis-Menten fit), 92.2 ± 4.9 nmol/mg/min. The “transport activity (in words)” value at PfCRT 7G8+F145I [3] is reported as “reduced uptake”; on PfCRT 7G8+C350R [4] it was “reduced uptake”; on PfCRT 7G8 it was “robust transport activity”. Also, in test [5], the “1-min uptake in control liposomes” value was 0.12 ± 0.02 nmol/mg. Also, the “catalytic turnover number (kcat)” value at PfCRT 7G8 (from Vmax, assuming full activity of reconstituted PfCRT 7G8) is reported as ~ 0.2 s^−1. Also, the “time course of uptake (in words)” value on PfCRT 7G8 (pH gradient 5.5–7.5 and membrane potential (valinomycin)) is listed as “maximal within one minute”.
As to `Clc1ccc2c(N3CCN(CCCN4CCN(c5ccnc6cc(Cl)ccc56)CC4)CC3)ccnc2c1` [PPQ, piperaquine], the Kd was 210 ± 30 nM at PfCRT 7G8+C350R [1] (setting [7]); 250 ± 40 nM at PfCRT 7G8+C350R [1] (setting [8]); 260 ± 40 nM on PfCRT WT (3D7); 220 ± 30 nM at PfCRT 7G8+F145I [6] (setting [7]); 260 ± 30 nM on PfCRT 7G8+F145I [6] (setting [8]). Also, the “Bmax, binding at pH 5.5” value on PfCRT 7G8+C350R [1] (pH 5.5) came to 0.39 ± 0.02 mol CQ/mol PfCRT; at PfCRT WT (3D7) it was 0.38 ± 0.02 mol CQ/mol PfCRT; on PfCRT 7G8+F145I [6] (pH 5.5) it was 0.38 ± 0.01 mol CQ/mol PfCRT. In addition, the entries for the “Bmax, binding at pH 7.5” value at PfCRT 7G8+C350R [1] (pH 7.5), on PfCRT WT (3D7) and on PfCRT 7G8+F145I [6] (pH 7.5) were 0.41 ± 0.02 mol CQ/mol PfCRT, 0.40 ± 0.02 mol CQ/mol PfCRT and 0.42 ± 0.01 mol CQ/mol PfCRT, respectively. Further, the “fold increase in Kd compared with 7G8 parental isoform” value on PfCRT 7G8+C350R [1] (pH 5.5) and at PfCRT 7G8+F145I [6] (pH 5.5) was ~ 2 fold in each case. Besides, in test [2] (20 nM [3H]-PPQ), the “[3H]-PPQ CAR (cellular accumulation ratio)” value amounted to 1861.3 ± 91.8. Also, the figures for the “1-min uptake, transport in proteoliposomes” value on PfCRT 7G8+F145I [3] and at PfCRT 7G8+C350R [4] were 1.41 ± 0.12 nmol/mg and 0.82 ± 0.07 nmol/mg, respectively. Also, the “Vmax, transport in proteoliposomes” value at PfCRT 7G8+F145I [3] was 109.30 ± 7.27 nmol/mg/min; on PfCRT 7G8+C350R [4], 153.00 ± 3.10 nmol/mg/min. Further, the “transport activity (in words)” value was “substantially increased” on PfCRT 7G8+F145I [3], “substantially increased” at PfCRT 7G8+C350R [4], “Minimal” on PfCRT 7G8 and “no detectable” on PfCRT 7G8 (listed as [^3H]-PPQ). Further, in test [5], the “1-min uptake in control liposomes” value was 0.09 ± 0.01 nmol/mg.
